Assay results reported in publication PMC2736393 (Biochemistry, 2009).
Residue numbers refer to the chain shown, from its start. Names may count otherwise. No end group written: not given here.

What was measured:
[1] = molecular target: T1, GRK2 (rhodopsin substrate) (Bos taurus, UniProt P21146); test: Inhibition of GRK2 phosphorylation of Rho* by GRK peptides; type: biochemical; details: 1-15 µM rhodopsin, 60 µM peptide; 3 independent experiments
T1 sequence (P21146 1-689): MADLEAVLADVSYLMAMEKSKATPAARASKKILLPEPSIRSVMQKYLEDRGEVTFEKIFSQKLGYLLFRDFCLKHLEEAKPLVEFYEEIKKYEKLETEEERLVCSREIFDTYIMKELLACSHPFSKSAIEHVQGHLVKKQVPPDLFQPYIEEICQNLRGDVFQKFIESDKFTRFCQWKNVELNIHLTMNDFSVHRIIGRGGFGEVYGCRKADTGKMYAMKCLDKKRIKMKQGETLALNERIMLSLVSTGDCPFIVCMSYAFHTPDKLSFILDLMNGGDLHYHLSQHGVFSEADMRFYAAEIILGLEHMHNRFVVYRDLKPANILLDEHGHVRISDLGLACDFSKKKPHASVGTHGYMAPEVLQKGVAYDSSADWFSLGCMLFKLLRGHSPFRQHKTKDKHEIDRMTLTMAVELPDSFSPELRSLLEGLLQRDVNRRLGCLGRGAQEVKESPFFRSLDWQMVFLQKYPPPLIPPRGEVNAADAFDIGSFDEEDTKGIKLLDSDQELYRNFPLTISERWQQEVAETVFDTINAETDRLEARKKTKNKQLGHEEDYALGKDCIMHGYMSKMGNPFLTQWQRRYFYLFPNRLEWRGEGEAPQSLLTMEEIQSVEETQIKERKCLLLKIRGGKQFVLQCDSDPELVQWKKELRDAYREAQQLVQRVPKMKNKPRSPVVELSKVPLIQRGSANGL
Procedure, shortened: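 Sf9-expressed, purified GRK2 (20 nM) phosphorylated 1–15 µM light-activated rhodopsin with or without 60 µM test peptide. Products were resolved by SDS-PAGE and autoradiographed, then bands were excised and scintillation-counted. Values are mean ± SD from three experiments.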

[2] = molecular target: T2, GRK2 (β2AR substrate) (Bos taurus, UniProt P21146); test: Inhibition of GRK2 phosphorylation of β2AR by GRK peptides; type: biochemical
T2 sequence (P21146 1-689): T1 sequence (P21146 1-689)

[3] = molecular target: T1, GRK2 (rhodopsin substrate); details: cited from earlier work
[4] = Circular dichroism of GRK2 peptides; type: physicochemical; details: 16 µM peptide in PBS pH 7.0, 4°C
Procedure, shortened: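 Far-UV CD spectra recorded at 4°C over 200–280 nm in a 1.0 cm pathlength cuvette (1 nm/min, 4 s response, 1 nm bandwidth). Test peptide was diluted to 16 µM in PBS pH 7.0 with varying trifluoroethanol. Observed ellipticity was converted to molar ellipticity using mean residue weight, path length and concentration. Relative helix content was deduced from these spectra.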

[5] = test system: rhodopsin (Rho*); test: Phosphorylation of light-activated rhodopsin; type: biochemical; details: COS-1 lysates, 2-20 min, 30°C; autoradiography (Fig. 1B)
[6] = test system: β2-adrenergic receptor (β2AR); test: Phosphorylation of purified β2AR by purified GRK2 mutants; type: biochemical, human; details: 50 nM β2AR in mixed micelles, 20 nM GRK2, 10 µM isoproterenol, 0.2 mM ATP, 30°C; 3 experiments
[7] = test system: GPCR; details: cited from earlier work

MADLEAVLADVYSL [GRK2 peptide]
Km change [1]: no change in the Km
IC50 [2]: ~50 µM

MELENIVANTLLK [GRK5 peptide, reference compound]
effect on GRK2-mediated phosphorylation of rhodopsin [3]: no effect
effect on GRK2-mediated β2AR phosphorylation ([2]; 200 µM peptide, 3 experiments (Fig. 4E)): no significant effect

MADLEAPLADVYSL [Pro peptide]
helix formation ([4]; in solution without TFE (0% TFE)): minimal helical formation in solution
helix formation ([4]; in the presence of TFE (25-50%)): no helix formation was observed

B1: D3K: GRK2 amino terminal point mutant, Asp-3 to lysine (protein)
chain: T1 sequence (P21146 1-689) with D3K
ability to phosphorylate Rho* [5]: completely defective in their ability to phosphorylate Rho*
decrease in β2AR phosphorylation activity vs wild-type GRK2 [6]: ~ 60%

B2: D10A: GRK2 amino terminal point mutant (protein)
chain: T1 sequence (P21146 1-689) with D10A
ability to phosphorylate Rho* [5]: completely defective in their ability to phosphorylate Rho*
decrease in β2AR phosphorylation activity vs wild-type GRK2 [6]: 90–95%

B3: L4A: GRK2 amino terminal point mutant, Leu-4 to alanine (protein)
chain: T1 sequence (P21146 1-689) with L4A
decrease in β2AR phosphorylation activity vs wild-type GRK2 [6]: 90–95%

B4: V477D: mutation in the AGC kinase C-tail of GRK2, literature (protein, UniProt P25098 1-689, looked up, variant V477D)
Beta-adrenergic receptor …: MADLEAVLADVSYLMAMEKSKATPAARASKKILLPEPSIRSVMQKYLEDRGEVTFEKIFSQKLGYLLFRDFCLNHLEEARPLVEFYEEIKKYEKLETEEERVARSREIFDSYIMKELLACSHPFSKSATEHVQGHLGKKQVPPDLFQPYIEEICQNLRGDVFQKFIESDKFTRFCQWKNVELNIHLTMNDFSVHRIIGRGGFGEVYGCRKADTGKMYAMKCLDKKRIKMKQGETLALNERIMLSLVSTGDCPFIVCMSYAFHTPDKLSFILDLMNGGDLHYHLSQHGVFSEADMRFYAAEIILGLEHMHNRFVVYRDLKPANILLDEHGHVRISDLGLACDFSKKKPHASVGTHGYMAPEVLQKGVAYDSSADWFSLGCMLFKLLRGHSPFRQHKTKDKHEIDRMTLTMAVELPDSFSPELRSLLEGLLQRDVNRRLGCLGRGAQEVKESPFFRSLDWQMVFLQKYPPPLIPPRGEDNAADAFDIGSFDEEDTKGIKLLDSDQELYRNFPLTISERWQQEVAETVFDTINAETDRLEARKKAKNKQLGHEEDYALGKDCIMHGYMSKMGNPFLTQWQRRYFYLFPNRLEWRGEGEAPQSLLTMEEIQSVEETQIKERKCLLLKIRGGKQFILQCDSDPELVQWKKELRDAYREAQQLVQRVPKMKNKPRSPVVELSKVPLVQRGSANGL
receptor phosphorylation and receptor-mediated activation ([7]; GRK2 AGC kinase C-tail mutation): defective in receptor phosphorylation and receptor-mediated activation
activity against non-receptor substrates [7]: reduced activity against non-receptor substrates
